Experimental data taken from ChEMBL document CHEMBL3994637, “Broad spectrum anti-infective properties of benzisothiazolones and the parallels in their anti-bacterial and anti-fungal effects” (Bioorg Med Chem Lett, 2017).
In brackets after ≈: the same amount, converted by molar mass.

Test system: Escherichia coli
Assay: Antibacterial activity against Escherichia coli ATCC 9637 by broth microdilution method
Type: functional
Details: W
Procedure, shortened: (§1)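 Bacteria were tested by the NCCLS method in Mueller Hinton broth, with gentamicin and norfloxacin as reference drugs.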

| Structure (SMILES) | IC50 [µg/mL] | MIC [µg/mL] |
| --- | --- | --- |
| O=c1c2ccccc2sn1-c1ccccc1 | > 50 | > 50 |
| COc1ccc(-n2sc3ccccc3c2=O)cc1 | > 50 | > 50 |
| Cc1ccc(-n2sc3ccccc3c2=O)cc1 | > 50 | > 50 |
| COc1ccccc1-n1sc2ccccc2c1=O | > 50 | > 50 |
| O=c1c2ccccc2sn1-c1ccc(F)cc1 | – | > 50 |
| O=c1c2ccccc2sn1-c1cccc2ccccc12 | – | > 50 |
| O=c1c2ccccc2sn1-c1ccc(Cl)cc1 | – | > 50 |

Test system: Staphylococcus aureus
Assay: Antibacterial activity against Staphylococcus aureus ATCC 25923 by broth microdilution method
Type: functional
Details: not given

| Structure (SMILES) | IC50 [µg/mL] | MIC [µg/mL] |
| --- | --- | --- |
| O=c1c2ccccc2sn1-c1ccccc1 | 1.1 (≈ 4.84 µM) | 1.6 (≈ 7.04 µM) |
| COc1ccc(-n2sc3ccccc3c2=O)cc1 | 1.5 (≈ 5.83 µM) | 1.6 (≈ 6.22 µM) |
| Cc1ccc(-n2sc3ccccc3c2=O)cc1 | 0.6 (≈ 2.49 µM) | 1.07 (≈ 4.43 µM) |
| COc1ccccc1-n1sc2ccccc2c1=O | 1 (≈ 3.89 µM) | 2 (≈ 7.77 µM) |
| O=c1c2ccccc2sn1-c1ccc(F)cc1 | – | 6.25 (≈ 25.5 µM) |
| O=c1c2ccccc2sn1-c1cccc2ccccc12 | – | 3.12 (≈ 11.2 µM) |
| O=c1c2ccccc2sn1-c1ccc(Cl)cc1 | – | 6.25 (≈ 23.9 µM) |

Test system: Plasmodium falciparum
Assay: Antimalarial activity against chloroquine-sensitive Plasmodium falciparum 3D7 after 72 hrs by SYBR Green-1 staining based fluorescence assay
Type: functional
Details: 3D7, 72 h

| Structure (SMILES) | IC50 [µM] |
| --- | --- |
| O=c1c2ccccc2sn1-c1ccccc1 | 0.74 |
| COc1ccc(-n2sc3ccccc3c2=O)cc1 | > 2 |
| Cc1ccc(-n2sc3ccccc3c2=O)cc1 | 1.66 |
| COc1ccccc1-n1sc2ccccc2c1=O | > 2 |
| O=c1c2ccccc2sn1-c1ccc(F)cc1 | 0.97 |
| O=c1c2ccccc2sn1-c1cccc2ccccc12 | 2.64 |
| O=c1c2ccccc2sn1-c1ccc(Cl)cc1 | 0.92 |

Test system: Trichophyton mentagrophytes
Assay: Anti-fungal activity against Trichophyton mentagrophytes after 48 hrs by broth microdilution method
Type: functional
Details: not given

| Structure (SMILES) | IC50 [µg/mL] | MIC [µg/mL] |
| --- | --- | --- |
| O=c1c2ccccc2sn1-c1ccccc1 | 0.7 (≈ 3.08 µM) | 0.8 (≈ 3.52 µM) |
| COc1ccc(-n2sc3ccccc3c2=O)cc1 | > 50 | > 50 |
| Cc1ccc(-n2sc3ccccc3c2=O)cc1 | – | 1.7 (≈ 7.04 µM) |
| COc1ccccc1-n1sc2ccccc2c1=O | 0.7 (≈ 2.72 µM) | 2.6 (≈ 10.1 µM) |
| O=c1c2ccccc2sn1-c1ccc(F)cc1 | – | 12.5 (≈ 51 µM) |
| O=c1c2ccccc2sn1-c1cccc2ccccc12 | – | 12.5 (≈ 45.1 µM) |
| O=c1c2ccccc2sn1-c1ccc(Cl)cc1 | – | 12.5 (≈ 47.8 µM) |

Test system: Candida albicans
Assay: Anti-fungal activity against Candida albicans after 48 hrs by broth microdilution method
Type: functional
Details: not given

| Structure (SMILES) | IC50 [µg/mL] | MIC [µg/mL] |
| --- | --- | --- |
| O=c1c2ccccc2sn1-c1ccccc1 | 2.9 (≈ 12.8 µM) | 3.02 (≈ 13.3 µM) |
| COc1ccc(-n2sc3ccccc3c2=O)cc1 | 2.4 (≈ 9.33 µM) | 3.5 (≈ 13.6 µM) |
| Cc1ccc(-n2sc3ccccc3c2=O)cc1 | 1.3 (≈ 5.39 µM) | 2.4 (≈ 9.95 µM) |
| COc1ccccc1-n1sc2ccccc2c1=O | 2.9 (≈ 11.3 µM) | 7.2 (≈ 28 µM) |
| O=c1c2ccccc2sn1-c1ccc(F)cc1 | – | 12.5 (≈ 51 µM) |
| O=c1c2ccccc2sn1-c1cccc2ccccc12 | – | 25 (≈ 90.1 µM) |
| O=c1c2ccccc2sn1-c1ccc(Cl)cc1 | – | 12.5 (≈ 47.8 µM) |

Test system: Staphylococcus aureus
Assay: Antibacterial activity against methicillin-resistant Staphylococcus aureus ATCC 700699 by broth microdilution method
Type: functional
Details: Mu50

| Structure (SMILES) | MIC [µg/mL] |
| --- | --- |
| O=c1c2ccccc2sn1-c1ccccc1 | 0.77 (≈ 3.39 µM) |
| COc1ccc(-n2sc3ccccc3c2=O)cc1 | 0.73 (≈ 2.84 µM) |
| Cc1ccc(-n2sc3ccccc3c2=O)cc1 | 0.75 (≈ 3.11 µM) |
| COc1ccccc1-n1sc2ccccc2c1=O | 1.07 (≈ 4.16 µM) |
| O=c1c2ccccc2sn1-c1ccc(F)cc1 | 3.12 (≈ 12.7 µM) |
| O=c1c2ccccc2sn1-c1cccc2ccccc12 | 3.12 (≈ 11.2 µM) |
| O=c1c2ccccc2sn1-c1ccc(Cl)cc1 | 3.12 (≈ 11.9 µM) |

Test system: Klebsiella pneumoniae
Assay: Antibacterial activity against Klebsiella pneumoniae ATCC 27736 by broth microdilution method
Type: functional
Details: not given
Procedure, shortened: as §1

| Structure (SMILES) | IC50 [µg/mL] | MIC [µg/mL] |
| --- | --- | --- |
| O=c1c2ccccc2sn1-c1ccccc1 | > 50 | > 50 |
| COc1ccc(-n2sc3ccccc3c2=O)cc1 | > 50 | > 50 |
| Cc1ccc(-n2sc3ccccc3c2=O)cc1 | > 50 | > 50 |
| COc1ccccc1-n1sc2ccccc2c1=O | > 50 | > 50 |
| O=c1c2ccccc2sn1-c1ccc(F)cc1 | – | > 50 |
| O=c1c2ccccc2sn1-c1cccc2ccccc12 | – | > 50 |
| O=c1c2ccccc2sn1-c1ccc(Cl)cc1 | – | > 50 |

Test system: Staphylococcus aureus
Assay: Antibacterial activity against Staphylococcus aureus ATCC 29213 by broth microdilution method
Type: functional
Details: not given

| Structure (SMILES) | IC50 [µg/mL] | MIC [µg/mL] |
| --- | --- | --- |
| O=c1c2ccccc2sn1-c1ccccc1 | 1.6 (≈ 7.04 µM) | 2.1 (≈ 9.24 µM) |
| COc1ccc(-n2sc3ccccc3c2=O)cc1 | 1.2 (≈ 4.66 µM) | 1.9 (≈ 7.38 µM) |
| Cc1ccc(-n2sc3ccccc3c2=O)cc1 | 0.6 (≈ 2.49 µM) | 1 (≈ 4.14 µM) |
| COc1ccccc1-n1sc2ccccc2c1=O | 1.6 (≈ 6.22 µM) | 2.4 (≈ 9.33 µM) |
| O=c1c2ccccc2sn1-c1ccc(F)cc1 | – | 3.12 (≈ 12.7 µM) |
| O=c1c2ccccc2sn1-c1cccc2ccccc12 | – | 6.25 (≈ 22.5 µM) |
| O=c1c2ccccc2sn1-c1ccc(Cl)cc1 | – | 6.25 (≈ 23.9 µM) |

Test system: not listed separately
Assay: Selectivity index, ratio of CC50 for monkey Vero C1008 cells to IC50 for chloroquine-sensitive Plasmodium falciparum 3D7
Type: toxicity
Details: read-out: Ratio CC50/IC50

| Structure (SMILES) | selectivity ratio |
| --- | --- |
| O=c1c2ccccc2sn1-c1ccccc1 | 26.3 |
| Cc1ccc(-n2sc3ccccc3c2=O)cc1 | 12 |
| O=c1c2ccccc2sn1-c1ccc(F)cc1 | 84.4 |
| O=c1c2ccccc2sn1-c1cccc2ccccc12 | 34.4 |
| O=c1c2ccccc2sn1-c1ccc(Cl)cc1 | 70.8 |

Test system: not listed separately
Assay: Cytotoxicity against monkey Vero C1008 cells after 72 hrs by MTT assay
Type: cell-based
Details: chlorocebus sabaeus

| Structure (SMILES) | CC50 at 72 h [µM] |
| --- | --- |
| O=c1c2ccccc2sn1-c1ccccc1 | 19.4 |
| COc1ccc(-n2sc3ccccc3c2=O)cc1 | 32.6 |
| Cc1ccc(-n2sc3ccccc3c2=O)cc1 | 19.9 |
| COc1ccccc1-n1sc2ccccc2c1=O | 24.5 |
| O=c1c2ccccc2sn1-c1ccc(F)cc1 | 85.4 |
| O=c1c2ccccc2sn1-c1cccc2ccccc12 | 90.8 |
| O=c1c2ccccc2sn1-c1ccc(Cl)cc1 | 71.7 |

Test system: Sporothrix schenckii
Assay: Anti-fungal activity against Sporothrix schenckii after 48 hrs by broth microdilution method
Type: functional
Details: not given

| Structure (SMILES) | IC50 [µg/mL] | MIC [µg/mL] |
| --- | --- | --- |
| O=c1c2ccccc2sn1-c1ccccc1 | 0.6 (≈ 2.64 µM) | 1.7 (≈ 7.48 µM) |
| COc1ccc(-n2sc3ccccc3c2=O)cc1 | 0.4 (≈ 1.55 µM) | 0.8 (≈ 3.11 µM) |
| Cc1ccc(-n2sc3ccccc3c2=O)cc1 | 0.9 (≈ 3.73 µM) | 1 (≈ 4.14 µM) |
| COc1ccccc1-n1sc2ccccc2c1=O | 0.6 (≈ 2.33 µM) | 4 (≈ 15.5 µM) |
| O=c1c2ccccc2sn1-c1ccc(F)cc1 | – | 12.5 (≈ 51 µM) |
| O=c1c2ccccc2sn1-c1cccc2ccccc12 | – | 12.5 (≈ 45.1 µM) |
| O=c1c2ccccc2sn1-c1ccc(Cl)cc1 | – | 12.5 (≈ 47.8 µM) |

Test system: Candida parapsilosis
Assay: Anti-fungal activity against Candida parapsilosis ATCC 22019 after 48 hrs by broth microdilution method
Type: functional
Details: Lodderomyces parapsilosis, ATCC 22019, 48 h

| Structure (SMILES) | IC50 [µg/mL] | MIC [µg/mL] |
| --- | --- | --- |
| O=c1c2ccccc2sn1-c1ccccc1 | 0.7 (≈ 3.08 µM) | 0.8 (≈ 3.52 µM) |
| COc1ccc(-n2sc3ccccc3c2=O)cc1 | 0.6 (≈ 2.33 µM) | 0.7 (≈ 2.72 µM) |
| Cc1ccc(-n2sc3ccccc3c2=O)cc1 | 0.4 (≈ 1.66 µM) | 0.6 (≈ 2.49 µM) |
| COc1ccccc1-n1sc2ccccc2c1=O | 0.7 (≈ 2.72 µM) | 3.2 (≈ 12.4 µM) |
| O=c1c2ccccc2sn1-c1ccc(F)cc1 | – | 12.5 (≈ 51 µM) |
| O=c1c2ccccc2sn1-c1cccc2ccccc12 | – | 25 (≈ 90.1 µM) |
| O=c1c2ccccc2sn1-c1ccc(Cl)cc1 | – | 12.5 (≈ 47.8 µM) |

Test system: Cryptococcus neoformans
Assay: Anti-fungal activity against Cryptococcus neoformans after 48 hrs by broth microdilution method
Type: functional
Details: not given

| Structure (SMILES) | IC50 [µg/mL] | MIC [µg/mL] |
| --- | --- | --- |
| O=c1c2ccccc2sn1-c1ccccc1 | 0.9 (≈ 3.96 µM) | 1.21 (≈ 5.32 µM) |
| COc1ccc(-n2sc3ccccc3c2=O)cc1 | 0.9 (≈ 3.5 µM) | 1.1 (≈ 4.27 µM) |
| Cc1ccc(-n2sc3ccccc3c2=O)cc1 | 1.2 (≈ 4.97 µM) | 1.5 (≈ 6.22 µM) |
| COc1ccccc1-n1sc2ccccc2c1=O | 0.9 (≈ 3.5 µM) | 3.8 (≈ 14.8 µM) |
| O=c1c2ccccc2sn1-c1ccc(F)cc1 | – | 12.5 (≈ 51 µM) |
| O=c1c2ccccc2sn1-c1cccc2ccccc12 | – | 25 (≈ 90.1 µM) |
| O=c1c2ccccc2sn1-c1ccc(Cl)cc1 | – | 12.5 (≈ 47.8 µM) |

Test system: Pseudomonas aeruginosa
Assay: Antibacterial activity against Pseudomonas aeruginosa ATCC BAA-427 by broth microdilution method
Type: functional
Details: not given
Procedure, shortened: as §1

| Structure (SMILES) | IC50 [µg/mL] | MIC [µg/mL] |
| --- | --- | --- |
| O=c1c2ccccc2sn1-c1ccccc1 | > 50 | > 50 |
| COc1ccc(-n2sc3ccccc3c2=O)cc1 | > 50 | > 50 |
| Cc1ccc(-n2sc3ccccc3c2=O)cc1 | > 50 | > 50 |
| COc1ccccc1-n1sc2ccccc2c1=O | > 50 | > 50 |
| O=c1c2ccccc2sn1-c1ccc(F)cc1 | – | > 50 |
| O=c1c2ccccc2sn1-c1cccc2ccccc12 | – | > 50 |
| O=c1c2ccccc2sn1-c1ccc(Cl)cc1 | – | > 50 |

Test system: Aspergillus fumigatus
Assay: Anti-fungal activity against Aspergillus fumigatus after 48 hrs by broth microdilution method
Type: functional
Details: not given

| Structure (SMILES) | IC50 [µg/mL] | MIC [µg/mL] |
| --- | --- | --- |
| O=c1c2ccccc2sn1-c1ccccc1 | 6.1 (≈ 26.8 µM) | 6.4 (≈ 28.2 µM) |
| COc1ccc(-n2sc3ccccc3c2=O)cc1 | 6.9 (≈ 26.8 µM) | 11 (≈ 42.7 µM) |
| Cc1ccc(-n2sc3ccccc3c2=O)cc1 | 4.1 (≈ 17 µM) | 13.3 (≈ 55.1 µM) |
| COc1ccccc1-n1sc2ccccc2c1=O | > 50 | > 50 |
| O=c1c2ccccc2sn1-c1ccc(F)cc1 | – | 25 (≈ 102 µM) |
| O=c1c2ccccc2sn1-c1cccc2ccccc12 | – | 50 (≈ 180 µM) |
| O=c1c2ccccc2sn1-c1ccc(Cl)cc1 | – | 25 (≈ 95.5 µM) |

Test system: Staphylococcus aureus
Assay: Antibacterial activity against gentamicin-resistant Staphylococcus aureus ATCC 33592 by broth microdilution method
Type: functional
Details: not given

| Structure (SMILES) | MIC [µg/mL] |
| --- | --- |
| O=c1c2ccccc2sn1-c1ccc(F)cc1 | 3.12 (≈ 12.7 µM) |
| O=c1c2ccccc2sn1-c1cccc2ccccc12 | 6.25 (≈ 22.5 µM) |
| O=c1c2ccccc2sn1-c1ccc(Cl)cc1 | 6.26 (≈ 23.9 µM) |
